KCNK3 inh: human KCNK3 channel inhibition, primary screen; O14649; CHO-KCNK3 thallium flux, FluxOR fluorescence; stronger effect = lower value; B-score at 10 µM; 340,000 compounds, 0.84% hits; AID 602410;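 active = B-score under library mean minus 4 SD, starting fluorescence ratio at most library mean plus 5 SD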;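 note: more negative B-score means stronger inhibition of thallium flux through KCNK3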
KCNQ1 pot: potentiates or activates the human KCNQ1 potassium channel; P51787; CHO-K1 KCNQ1, thallium flux FluxOR fluorescence; stronger effect = higher value; B-score at 10 µM; 310,000 compounds, 0.35% hits;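 active = fluorescence ratio B-score, a plate-corrected score, at least three library SD, with initial intensity B-score within 5 SD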
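Assay system: CHO-K1 cells stably expressing KCNQ1. Medium: assay buffer for compound exposure, DMSO matched across wells. Timing: 37 °C overnight plating, 90-min dark dye load, 20-min compound pretreatment. Signal: kinetic FluxOR fluorescence, 10 s baseline plus 110 s post-stimulus.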
KCNQ1 inh: human KCNQ1 channel inhibition; P51787; CHO-K1 KCNQ1, FluxOR thallium flux fluorescence; stronger effect = higher value; B-score at 10 µM; 310,000 compounds, 1.3% hits;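 active = compounds whose thallium flux B-score, printed positive for inhibition, exceeds three library SD while starting fluorescence stays within three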;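 note: channel opened by potassium depolarization with thallium stimulus after 20 min compound exposure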
Kir21 inh: blocks the mouse Kir2.1 inward-rectifier potassium channel; P35561; HEK293-Kir2.1, FluxOR thallium flux fluorescence; stronger effect = lower value; B-score at 10 µM; 310,000 compounds, 0.85% hits; AID 1672;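 active = fluorescence ratio B-score at or below minus 3 SD of library scores, with starting-brightness B-score within 2 SD, cut at about -4.2 in these data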;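 note: channel flux triggered by added potassium and thallium sulfate stimulus; B-score of peak minus minimum fluorescence over baseline after thallium stimulus; more negative B-score means stronger Kir2.1 block with less thallium influx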
Target sequence (P35561 whole entry, looked up): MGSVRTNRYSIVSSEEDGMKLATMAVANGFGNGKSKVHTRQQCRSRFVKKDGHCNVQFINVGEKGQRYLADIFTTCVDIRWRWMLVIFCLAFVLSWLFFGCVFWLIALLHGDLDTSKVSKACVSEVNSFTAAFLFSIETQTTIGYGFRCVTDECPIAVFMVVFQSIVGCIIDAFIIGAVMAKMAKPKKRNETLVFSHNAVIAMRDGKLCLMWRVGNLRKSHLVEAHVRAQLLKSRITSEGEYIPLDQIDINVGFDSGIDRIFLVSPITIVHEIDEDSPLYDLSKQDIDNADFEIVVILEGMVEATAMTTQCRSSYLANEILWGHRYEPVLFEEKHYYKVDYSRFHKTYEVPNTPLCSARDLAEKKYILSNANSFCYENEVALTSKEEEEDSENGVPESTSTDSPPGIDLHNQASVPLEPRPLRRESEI
KCNK9 inh: inhibitors of human KCNK9 two-pore domain potassium channel | 310,000 compounds, 1.2% hits | HEK293 KCNK9, FluxOR thallium flux fluorescence; stronger effect = lower value | B-score at 10 µM | AID 488922 | Q9NPC2;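 active = ratio B-score over 3 SD below the library mean, with starting fluorescence within 5 SD of its mean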;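 note: negative B-score means less thallium flux so channel inhibition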
hERG protect: hERG (human) protection from proarrhythmic block | Q12809 | CHO-hERG, FluxOR thallium flux, dofetilide IC70 present | activation (rescue from dofetilide block), less the hit threshold, % at 10 µM | 310,000 compounds, 0.51% hits | AID 1511;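 active = activation above the mean of controls blocked by dofetilide plus 5 SD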;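 note: thallium influx through hERG after potassium depolarization seen as dye fluorescence rise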
KCNK9 block conf: confirmation of human KCNK9 potassium channel inhibitors | shares compounds with KCNK9 inh | HEK293 KCNK9 cells, FluxOR thallium flux fluorescence | inhibition, % at 10 µM | 4,900 compounds, 43% hits | AID 492992;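 active = thallium signal inhibited by more than 5 SD of the compound-free buffer control wells, on both duplicate plates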
Kir2-1 spec: mouse Kir2.1 off-target activity of KCNK9 modulators. shares compounds with KCNK9 inh. Kir2.1 cells, FluxOR thallium flux fluorescence. inhibition, % at 10 µM. 4,900 compounds, 4% hits;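 active = thallium signal drop more than 5 SD beyond the mean of the no-compound control wells, seen in both duplicate plates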;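 note: signal is fluorescence rise after thallium addition divided by baseline fluorescence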
HEK293 Tl ctr: second check of KCNK9 modulator effects in non-induced HEK293 cells; shares compounds with KCNK9 inh; FluxOR thallium flux; inhibition, % at 10 µM; 4,900 compounds, 40% hits; AID 492997;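 active = thallium signal drop beyond 5 SD of the untreated control mean, on both duplicate plates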
Hits are given with their value; - = inactive; . = no result shown. An excerpt weighted towards active compounds, which were near 3.7% of everything screened.

SMILES | KCNK3 inh | KCNQ1 pot | KCNQ1 inh | Kir21 inh | KCNK9 inh | hERG protect | KCNK9 block conf | Kir2-1 spec | HEK293 Tl ctr
O=C(Cc1ccccc1)NC1CCN(C(=O)c2ccc([N+](=O)[O-])cc2)CC1 | - | - | - | - | - | - | . | . | .
CN(Cc1cccnc1)C(=O)CNC(=O)COc1ccccc1 | - | - | - | - | - | - | . | . | .
Oc1ccc(/C=N/Nc2cc(N3CCCC3)nc(N3CCCC3)n2)cc1 | - | - | - | - | - | - | . | . | .
Fc1ccc(C(c2nnnn2C2CCCC2)N(Cc2ccco2)CC2CCCO2)cc1 (stereo not drawn) | - | - | - | - | - | - | . | . | .
COC(CNS(=O)(=O)c1cc2c3c(c1)CCN3C(=O)CC2)OC | - | - | - | - | - | - | . | . | .
CC(=O)c1cc2c(cc1NC(=O)CN1CCC(Cc3ccccc3)CC1)OCO2 | - | - | - | - | - | - | - | - | -
Cc1ccc(NC(=O)C2CCN(S(=O)(=O)c3cccnc3)CC2)cc1C | - | - | - | - | - | - | . | . | .
Cc1ccc(NC(=O)CCSc2nnc(C)s2)cc1 | - | - | - | - | - | - | . | . | .
Cc1ccccc1N(CC(=O)NC1CCCC1)C(=O)c1oc(C(C)(C)C)cc1C | - | - | - | - | - | - | . | . | .
Cc1noc(NS(=O)(=O)c2ccc(NC(=O)c3cc4ccccc4o3)cc2)c1C | - | . | . | . | . | . | . | . | .
O=C(Nc1nnc(-c2ccc3c(c2)CCCC3)o1)c1ccccc1 | - | 33 | - | - | - | - | - | - | -
O=C(/C=C/c1ccccc1Cl)N(Cc1ccccc1)C1CCS(=O)(=O)C1 (stereo not drawn) | - | - | - | - | - | - | . | . | .
CCN1CCCC1CNC(=O)Cn1cc(C)c(=O)[nH]c1=O (stereo not drawn) | - | . | . | . | . | . | . | . | .
O=C(NC(=S)N1CCCCC1CO)c1cccs1 (stereo not drawn) | - | . | . | . | . | . | . | . | .
CS(=O)(=O)N(CC(=O)N1CCN(c2ccccc2)CC1)c1ccc(Cl)c(C(F)(F)F)c1 | - | - | - | - | - | - | - | - | -
CCN(CC)c1ccc(-c2nn3c(-c4ccccc4OC)nnc3s2)cc1 | - | - | - | - | -14 | - | 43% | - | -
COC(=O)c1ccc(Cn2nnc3c(=O)[nH]c(C4CCCN(S(=O)(=O)c5cccc(Cl)c5)C4)nc32)cc1 (stereo not drawn) | - | - | - | - | - | - | . | . | .
COc1cccc(NC(=O)C2CCOC2=O)c1 (stereo not drawn) | - | - | - | - | - | - | . | . | .
COc1ccccc1NC(=O)Cc1nnc(SCC(=O)NC2CCCCC2)n1C | - | - | - | - | - | - | . | . | .
CC(=O)N1N=C(c2ccc(C)cc2)OC1c1ccc(C)cc1 (stereo not drawn) | - | - | - | - | - | - | . | . | .
CC1CN(C(=O)COC(=O)c2ccc(Cl)nc2)CC(C)O1 (stereo not drawn) | - | - | - | - | - | - | . | . | .
ON=C1c2ccccc2-c2cc(Br)ccc21 | - | . | . | . | . | . | . | . | .
CCOc1cccc(C(=O)Nc2cccc(-c3nnc(-c4ccc(C)cc4)o3)c2)c1 | - | - | - | - | - | - | . | . | .
Cc1ccc(SCC(=O)NCCSCc2ccccc2)cc1 | - | - | - | - | - | - | - | - | -
O=C(c1ccc2c(c1)OCO2)C1CCCN(Cc2ccc3cccc(F)c3n2)C1 (stereo not drawn) | - | - | - | - | - | - | - | - | -
SMILES | KCNK3 inh | KCNQ1 pot | KCNQ1 inh | Kir21 inh | KCNK9 inh | hERG protect | KCNK9 block conf | Kir2-1 spec | HEK293 Tl ctr
Cc1ccc(C)c(CN2CCN(c3ncccn3)CC2)c1 | - | - | - | - | - | - | . | . | .
COc1ccc(NC(=O)CN2CCN(c3c(C)cc(C)cc3C)CC2)cc1 | - | - | - | - | - | - | - | 40% | -
CC(C)C1C(=O)CC(c2ccccc2)NC1c1ccccc1 (stereo not drawn) | - | - | - | - | -11 | - | 40% | - | -
S=c1[nH]nc(-c2cccs2)n1/N=C/c1cn(-c2ccccc2)nc1-c1ccccc1 | - | - | - | - | - | - | - | - | -
NC(=O)COC(=O)c1ccc(Cl)c(S(=O)(=O)N(Cc2ccccc2)c2ccc(Cl)cc2)c1 | - | - | - | - | - | - | . | . | .
Cc1ccc2c(CN3CCN(Cc4ccccc4)CC3)cc(=O)oc2c1C | - | - | - | - | - | - | - | - | -
Cc1ccc(C(=O)N2CC3(C)CN(C(=O)c4ccc(C)cc4)CC(C)(C2)C3=O)cc1 | - | - | - | - | - | - | . | . | .
Cc1ccccc1OCCCc1c(C)n[nH]c1C | - | - | - | - | - | - | . | . | .
CC/C(=N\NC(=S)Nc1cc(C)ccc1C)c1ccc(OC(F)F)cc1 | - | - | - | - | - | - | . | . | .
CC1CCN(C(=O)CN(c2ccc(Cl)c(C(F)(F)F)c2)S(C)(=O)=O)CC1 | - | - | - | - | - | - | . | . | .
O=C(NCCc1ccccn1)c1n[nH]c(=O)c2ccccc12 | - | - | - | - | - | - | . | . | .
Cc1ccccc1OCCN1CCC(Cc2ccccc2)CC1 | - | - | - | - | - | - | - | - | -
Cc1ccc(-c2ccc(/C=C3\C(=O)ON=C3c3ccccc3)o2)c([N+](=O)[O-])c1 | - | 8 | - | - | - | - | - | - | 32%
COc1cc(-c2nc3cc(C)ccn3c2NC2CCCCC2)ccc1-c1ccc(C(C)=O)cc1 | - | - | - | - | -9.3 | - | 48% | - | -
O=C(OCc1nnc(-c2ccccc2)o1)C12CC3CC(CC(Br)(C3)C1)C2 | - | - | - | - | - | - | - | - | -
COc1ccc(F)cc1S(=O)(=O)n1nc(C)cc1C | - | - | - | - | - | - | . | . | .
CCc1ccccc1NC(=O)c1ccc(NCCc2ccccc2)c([N+](=O)[O-])c1 | - | - | - | - | -8.7 | - | - | - | 30%
N#Cc1nc(Cc2ccccc2)oc1N1CCC(Cc2ccccc2)CC1 | - | - | - | - | - | - | - | - | -
C/C(=N\Nc1nc(C(C)(C)C)cs1)c1ccccc1 | - | - | - | - | - | - | - | - | -
CC(C)Oc1cccc(C(=O)C2CCCN(Cc3cnc(N4CCCC4)s3)C2)c1 (stereo not drawn) | - | - | - | - | - | - | - | - | -
Cc1cc(NC(=O)/C=C/c2ccccc2Cl)n(-c2nc3ccccc3[nH]2)n1 | - | - | - | - | -9.1 | - | - | - | 26%
CCn1cc(S(=O)(=O)N2CCN(Cc3cccc(Cl)c3)CC2)cn1 | - | - | - | - | - | - | . | . | .
Cc1nc(C(=O)N2CCCC(N3CCN(c4ccccc4C)CC3)C2)cs1 (stereo not drawn) | - | - | - | - | - | - | - | - | -
CCOc1cc(N2CCOCC2)c(OCC)cc1NC(=O)CN1CCC(Cc2ccccc2)CC1 | - | - | - | - | - | - | - | - | -
